Test results: ChEMBL document CHEMBL4004807 (J Med Chem, 2017)
Calls of active or inactive are those of the source. The calls are words filed in the database; no cut-off is given here.

What was measured:
Prostacyclin receptor [1] = molecular target: T1, Prostacyclin receptor (Homo sapiens, UniProt P43119); test: Ratio of IC50 for IP receptor in human primary platelets to EC50 for recombinant human IP receptor expressed in CHO-K1 cells; format: cell-based
[2] = Volume of distribution at steady state in Sprague-Dawley rat at 2 mg/kg, iv or 10 mg/kg, po; format: ADME, organism-based; conditions: in vivo
[3] = Selectivity ratio of EC50 for recombinant rat IP receptor expressed in CHO-K1 cells to EC50 for recombinant human IP receptor expressed in CHO-K1 cells; format: cell-based
[4] = Total clearance in Sprague-Dawley rat plasma at 2 mg/kg, iv or 10 mg/kg, po; format: ADME, organism-based
Rattus norvegicus [5] = test: AUC (0 to infinity) in Sprague-Dawley rat at 10 mg/kg, po; format: ADME, organism-based; design: dose 10 mg/kg, route oral, time infinity; conditions: in vivo
Summary of the method: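 Sprague-Dawley rats, single oral dose of 10.0 mg/kg; AUC0-inf from plasma concentrations.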

[6] = molecular target: T2, Prostaglandin E2 receptor EP3 subtype (Homo sapiens, UniProt P43115); test: Agonist activity at recombinant human EP3v6 receptor expressed in melanophores assessed as induction of pigment redistribution up to 10 uM after 90 mins; conditions: 1.5 h
T2 sequence (P43115 whole entry): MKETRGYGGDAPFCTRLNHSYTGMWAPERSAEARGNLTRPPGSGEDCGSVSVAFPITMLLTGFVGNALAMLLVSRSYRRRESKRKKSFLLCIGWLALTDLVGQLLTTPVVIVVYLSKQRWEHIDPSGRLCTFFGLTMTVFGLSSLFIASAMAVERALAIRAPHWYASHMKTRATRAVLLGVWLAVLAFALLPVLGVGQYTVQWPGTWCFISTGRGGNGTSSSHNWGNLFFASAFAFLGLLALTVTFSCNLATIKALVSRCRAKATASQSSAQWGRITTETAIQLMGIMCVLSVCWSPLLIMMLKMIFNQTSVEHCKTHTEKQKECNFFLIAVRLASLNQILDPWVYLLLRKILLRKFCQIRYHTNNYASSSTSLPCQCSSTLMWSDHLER
Summary of the method: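 Melanophores electroporated with 20 μg human EP3v6 plasmid per 400 μL cells, grown 48 h at 27 °C. Assay buffer 0.7× PBS pH 7.3 with 20 nM melatonin to aggregate pigment, 90 min at room temperature, 650 nm baseline; compounds added (10-point, 5-fold dilutions, top 10 μM final), 90 min room temperature, absorbance reread.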

[7] = molecular target: Prostaglandin E2 receptor EP4 subtype (Homo sapiens) (UniProt P35408); test: Agonist activity at recombinant human EP4 receptor expressed in CHO-K1 cells assessed as increase in intracellular cAMP level up to 10 uM after 1 hr incubation by HTRF method; format: functional, cell-based
Prostacyclin receptor [8] = molecular target: T1, Prostacyclin receptor; test: Agonist activity at IP receptor in PAH patient-derived primary pulmonary arterial smooth muscle cells assessed as induction of cAMP levels after 1 hr by HTRF method; format: functional
Rattus norvegicus [9] = test: Inhibition of right ventricle hypertrophic response in Sprague-Dawley rat monocrotaline model of pulmonary arterial hypertension assessed as reduction of MCT-induced increase in ratio of right ventricular weight to left ventricle plus septum weight administered via oral gavage twice daily for 21 consecutive days starting 24 hrs after monocrotaline challenge; format: functional
Summary of the method: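 Male rats given 60 mg/kg monocrotaline sc on day 1 (sham: saline) under 30 mg/kg ip pentobarbital; from next day for 20 days dosed by oral gavage twice daily at 10 or 30 mg/kg in 20% HPBCD in saline (vehicle control). Day 21: RV/(LV+S) weights; mPAP via catheter under 60 mg/kg pentobarbital (30 mg/kg group, n = 5); H&E lung sections, 5 animals/group.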

[10] = molecular target: Prostaglandin E2 receptor EP2 subtype (Homo sapiens) (UniProt P43116); test: Agonist activity at recombinant human EP2 receptor expressed in CHO-K1 cells assessed as increase in intracellular cAMP level up to 10 uM after 1 hr incubation by HTRF method; format: functional, cell-based
Plasma = test: Drug level in bile-duct cannulated rat plasma treated with 2-(((1r,4r)-4-(((4-chlorophenyl)(phenyl)carbamoyloxy)methyl)cyclohexyl)methoxy)acetic acid; format: ADME, cell-free
[11] = Half life in human microsomes; format: ADME, Microsome
[12] = molecular target: T3, Prostaglandin D2 receptor (Homo sapiens) (UniProt Q13258); test: Intrinsic activity at recombinant human DP1 receptor expressed in CHO-K1 cells assessed as increase in intracellular cAMP level after 1 hr incubation by HTRF method relative to prostaglandin D2; format: functional, cell-based
T3 sequence (whole entry): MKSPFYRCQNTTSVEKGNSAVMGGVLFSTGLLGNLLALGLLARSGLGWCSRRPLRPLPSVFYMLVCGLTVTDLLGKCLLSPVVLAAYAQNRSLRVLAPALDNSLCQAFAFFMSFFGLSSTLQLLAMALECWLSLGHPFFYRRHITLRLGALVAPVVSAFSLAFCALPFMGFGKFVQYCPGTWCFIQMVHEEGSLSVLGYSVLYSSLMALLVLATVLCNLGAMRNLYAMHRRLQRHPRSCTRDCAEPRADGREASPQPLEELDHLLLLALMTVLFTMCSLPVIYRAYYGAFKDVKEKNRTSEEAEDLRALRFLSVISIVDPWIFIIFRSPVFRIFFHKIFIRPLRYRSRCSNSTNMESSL
Summary of the method: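 CHO-K1 clonal line stably expressing DP1 at minimal level; HTRF cAMP assay, 1 h incubation at room temperature, time-resolved fluorescence read-out.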

Prostacyclin receptor [13] = molecular target: T1, Prostacyclin receptor; test: Intrinsic activity at recombinant human IP receptor expressed in CHO-K1 cells assessed as increase in intracellular cAMP level at 10 uM after 1 hr incubation by HTRF method relative to iloprost; format: functional, cell-based
Summary of the method: (§1)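 Stably transfected CHO-K1 clones with receptor expression kept minimal to avoid receptor reserve. Cells at 200 000/mL in PBS with 1 mM IBMX and 0.2% BSA. 10-point 5-fold dilution series, top 10 μM, tested in triplicate plates, 1 h at room temperature. HTRF cAMP read by time-resolved fluorescence.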

[14] = molecular target: Prostacyclin receptor (Rattus norvegicus) (UniProt P43253); test: Intrinsic activity at recombinant rat IP receptor expressed in CHO-K1 cells assessed as increase in intracellular cAMP level at 10 uM after 1 hr incubation by HTRF method relative to iloprost; format: functional, cell-based; summary of the method: as §1
[15] = Half life in rat microsomes; format: ADME, Microsome

T1 sequence (P43119 whole entry): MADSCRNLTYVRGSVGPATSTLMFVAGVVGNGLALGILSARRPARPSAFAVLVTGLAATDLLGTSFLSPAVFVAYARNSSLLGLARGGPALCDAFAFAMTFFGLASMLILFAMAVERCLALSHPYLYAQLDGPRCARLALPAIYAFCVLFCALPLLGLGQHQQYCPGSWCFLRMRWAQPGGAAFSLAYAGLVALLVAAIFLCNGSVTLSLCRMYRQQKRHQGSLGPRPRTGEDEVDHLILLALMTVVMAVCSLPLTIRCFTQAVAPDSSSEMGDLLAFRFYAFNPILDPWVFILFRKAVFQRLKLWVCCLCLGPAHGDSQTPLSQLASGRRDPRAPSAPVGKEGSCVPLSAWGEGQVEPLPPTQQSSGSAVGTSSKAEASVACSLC
Sequence of Prostaglandin E2 receptor EP2 subtype (Homo sapiens) (P43116 whole entry): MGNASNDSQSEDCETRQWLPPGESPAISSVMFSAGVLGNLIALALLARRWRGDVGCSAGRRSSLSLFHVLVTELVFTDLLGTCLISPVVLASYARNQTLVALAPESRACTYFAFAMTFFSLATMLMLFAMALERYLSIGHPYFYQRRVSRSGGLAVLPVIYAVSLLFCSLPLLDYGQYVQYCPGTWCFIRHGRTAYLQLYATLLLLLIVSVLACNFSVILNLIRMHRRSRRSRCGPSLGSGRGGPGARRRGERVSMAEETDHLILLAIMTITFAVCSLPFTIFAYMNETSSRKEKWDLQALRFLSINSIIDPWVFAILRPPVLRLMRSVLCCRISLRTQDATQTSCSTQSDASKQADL
Sequence of Prostacyclin receptor (Rattus norvegicus) (P43253 whole entry): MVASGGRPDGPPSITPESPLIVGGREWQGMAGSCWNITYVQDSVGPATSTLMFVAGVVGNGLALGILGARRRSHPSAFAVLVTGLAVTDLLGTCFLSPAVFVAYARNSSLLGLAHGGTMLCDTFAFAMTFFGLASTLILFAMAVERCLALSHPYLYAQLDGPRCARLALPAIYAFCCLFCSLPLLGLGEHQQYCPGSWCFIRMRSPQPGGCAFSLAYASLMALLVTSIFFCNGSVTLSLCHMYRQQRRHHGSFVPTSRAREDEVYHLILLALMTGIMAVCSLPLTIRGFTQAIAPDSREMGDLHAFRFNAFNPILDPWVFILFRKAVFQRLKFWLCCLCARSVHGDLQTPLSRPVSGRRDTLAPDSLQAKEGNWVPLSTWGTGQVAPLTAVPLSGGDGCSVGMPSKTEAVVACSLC
Sequence of Prostaglandin E2 receptor EP4 subtype (Homo sapiens) (P35408 whole entry): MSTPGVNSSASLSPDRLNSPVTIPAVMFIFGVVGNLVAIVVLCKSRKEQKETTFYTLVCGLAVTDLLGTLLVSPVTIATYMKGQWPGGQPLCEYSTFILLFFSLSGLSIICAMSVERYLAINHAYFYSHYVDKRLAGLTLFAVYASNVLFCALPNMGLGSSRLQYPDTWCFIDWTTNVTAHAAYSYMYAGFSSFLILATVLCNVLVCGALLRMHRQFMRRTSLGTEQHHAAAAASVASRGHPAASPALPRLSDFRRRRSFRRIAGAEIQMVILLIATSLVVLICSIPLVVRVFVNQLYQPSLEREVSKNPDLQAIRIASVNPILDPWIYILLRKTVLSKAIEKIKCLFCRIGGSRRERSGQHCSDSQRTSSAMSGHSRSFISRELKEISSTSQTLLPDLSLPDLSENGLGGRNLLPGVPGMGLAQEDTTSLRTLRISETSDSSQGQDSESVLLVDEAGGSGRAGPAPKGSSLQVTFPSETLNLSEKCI

## O=C(O)COC[C@H]1CC[C@H](COC(=O)N(c2ccccc2)c2ccc(Cl)c(F)c2)CC1
Prostacyclin receptor [1]
  Ratio IC50/EC50: 2 to 10
[2]
  Vd: 3.5 L/kg
[3]
  Ratio EC50: 10 to 30
[4]
  clearance: 13.3 mL/min/kg
Rattus norvegicus [5]
  AUC: 2600 ng·h/mL

## COc1cccc(N(C(=O)OC[C@H]2CC[C@H](COCC(=O)O)CC2)c2ccccc2)c1
Prostacyclin receptor [1]
  Ratio IC50/EC50: 2 to 10
[2]
  Vd: 6.3 L/kg
[3]
  Ratio EC50: 10 to 30
Rattus norvegicus [5]
  AUC: 1900 ng·h/mL

## O=C(O)COC[C@H]1CC[C@H](COC(=O)N(c2ccc(Cl)cc2)c2cccc(F)c2)CC1
Prostacyclin receptor [1]
  Ratio IC50/EC50: 2 to 10
[3]
  Ratio EC50: 10 to 30

## O=C(O)COC[C@H]1CC[C@H](COC(=O)N(c2ccccc2)c2cccc(F)c2)CC1
Prostacyclin receptor [1]
  Ratio IC50/EC50: 2 to 10
[6]
  Activity: Active
[2]
  Vd: 2.74 L/kg
[3]
  Ratio EC50: 10 to 30
[7]
  Activity: inactive
Prostacyclin receptor [8]
  Activity: Active
Rattus norvegicus [9]
  inhibition: Dose-dependent effect
[4]
  clearance: 20 mL/min/kg
[10]
  Activity: inactive
Rattus norvegicus [5]
  AUC: 7900 ng·h/mL

## O=C(O)COC[C@H]1CC[C@H](COC(=O)N(c2ccc(F)cc2)c2ccc(F)cc2)CC1
Prostacyclin receptor [1]
  Ratio IC50/EC50: 2 to 10
[3]
  Ratio EC50: 10 to 30

## COc1ccc(N(C(=O)OC[C@H]2CC[C@H](COCC(=O)O)CC2)c2cccc(F)c2)cc1
Prostacyclin receptor [1]
  Ratio IC50/EC50: 2 to 10
[3]
  Ratio EC50: 10 to 30

## O=C(COC[C@H]1CC[C@H](COC(=O)N(c2ccc(O)cc2)c2ccc(Cl)cc2)CC1)NCCS(=O)(=O)O
Plasma
  Drug metabolism: Metabolite_Detected

## O=C(O)COC[C@H]1CC[C@H](COC(=O)N(c2ccccc2)c2ccccc2)CC1
Prostacyclin receptor [1]
  Ratio IC50/EC50: 2 to 10
[3]
  Ratio EC50: 10 to 30

## O=C(O)COC[C@H]1CC[C@@H](COC(=O)N(c2ccccc2)c2cccc(F)c2)CC1
Prostacyclin receptor [1]
  Ratio IC50/EC50: 2 to 10
[3]
  Ratio EC50: 10 to 30

## COc1ccc(N(C(=O)OC[C@H]2CC[C@@H](COCC(=O)O)CC2)c2ccccc2)cc1
Prostacyclin receptor [1]
  Ratio IC50/EC50: 2 to 10
[3]
  Ratio EC50: 10 to 30

## O=C(O)COC[C@H]1CC[C@@H](COC(=O)N(c2ccccc2)c2cccc(Cl)c2)CC1
[11]
  half-life: > 1 h
[12]
  Intrinsic activity: 30%
Prostacyclin receptor [13]
  Intrinsic activity: 80%
[14]
  Intrinsic activity: 88%
[15]
  half-life: > 1 h

## O=C(O)COC[C@H]1CC[C@H](COC(=O)N(c2ccc(O)cc2)c2ccc(Cl)cc2)CC1
Plasma
  Drug metabolism: Metabolite_Detected
